Rows were chosen to be rich in hits. Some 11% of all compounds tested hit in one or more screens of this group.
S1P3 agonist: human S1P3 receptor agonists, primary screen, cell-based, primary and confirmation, NFAT-BLA reporter; Sphingosine 1-phosphate receptor 3 (Homo sapiens), Q99500; S1P3 NFAT-BLA reporter cells, agonism, FRET ratio; relative to 1 µM S1P, basal subtracted; activation, % at 4.5 µM; 60,000 tested, 0.1% active;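 active = activation above the screen-wide mean plus 3 SD, cut at about 4.5% in these data, passing the limit was not always enough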
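Assay system: stable CHO line with human S1P3, Gα16, NFAT-BLA reporter; Detection: FRET β-lactamase substrate fluorescence, excitation 405 nm, 460/535 nm emission ratio, background-subtracted; Read-out: percent activation versus median 1 µM S1P response, basal-subtracted, per plate; Incubation: cells plated overnight, compound 4 h 37 °C, substrate 2 h RT.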
D1 allo mod: D1 CRE-luciferase signal change, two-sided – cell-based, HEK293 D1, dopamine EC30, D1 allosteric modulator project, primary screen; AID 641, 2007; B-score at 10 µM; dopamine EC30 potentiation; actives deviate in either direction; 58,000 tested, 5.9% active; D(1A) dopamine receptor (Homo sapiens), P21728;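 active = luminescence count or its row- and column-corrected plate score outside the 99.7% band of the plate's sample wells, on either side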
S1P1 ag-PAM: S1P1 agonists and agonism potentiators, primary screen, cell-based, primary and confirmation screens, CRE-bla reporter; S1P1 CRE-bla cells, forskolin, beta-lactamase FRET, potentiator mode; S1P1 agonist co-added at EC20, 2 nM; 100% = saturating reference agonist, 0% = basal; activation, % at 9.5 µM; 56,000 tested, 0.57% active;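 active = activation above a cutoff set at the mean activation of all tested compounds plus 3 SD, cut at about 54% in these data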;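 also: forskolin at 4 µM as EC80 and the EC20 agonist is SEW2871; 100% = SEW2871 at its EC100 plus forskolin at EC80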
M1 agonist: M1 muscarinic receptor agonists, primary screen, CHO-M1 cells, Fluo-4 calcium, agonist mode; B-score at 10 µM; 64,000 tested, 3% active; AID 626, 2007; Fluo-4 calcium fluorescence; stronger effect = higher value; Muscarinic acetylcholine receptor M1;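 active = fluorescence rise, raw or as B-score row- and column-corrected plate score, outside the 99.7% band of its plate's samples, either direction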
M1 antagonist: antagonists of rat M1 muscarinic receptor; Muscarinic acetylcholine receptor M1 (Rattus norvegicus), P08482; CHO-M1 cells, Fluo-4 calcium, ACh EC80 antagonist mode; stronger effect = lower value; 64,000 tested, 3.4% active; B-score at 10 µM;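 active = calcium fluorescence response, raw or row-and-column corrected B-score, differing from the plate sample mean either way at a set confidence level, mostly lower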
M1 agonist conf: rat M1 muscarinic receptor agonists, confirmation, CHO-M1 cells, Fluo-4 calcium, duplicate retest | fluorescence change (max-min) at 10 µM | Fluo-4 calcium fluorescence, agonist mode; actives lie on both sides | 1,700 tested, 19% active | AID 1488, 2009 | shares compounds with M1 agonist;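 active = fluorescence change differs from the solvent-only DMSO control mean at a set confidence level in both duplicate runs; inconclusive = differs from solvent-only control mean in just one of two runs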;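 also: an EC20 dose of acetylcholine follows compound addition during the same imaging run; raw fluorescence intensity difference in instrument units with no normalization to controls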
M4 ag counter: agonist activity at rat M4 receptor, confirmation, counter-screen for M1 allosteric modulator project, cell-based, agonist mode; CHO M4/Gqi5 cells, Fluo-4 calcium fluorescence; actives lie on both sides; shares compounds with M1 agonist; 1,700 tested, 9% active; fluorescence change (max-min) at 10 µM;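 active = fluorescence change differing from the plate's solvent-only control wells at 99.7% confidence in both duplicates, whether higher or lower; inconclusive = differs from solvent controls in only one of two duplicates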
Target sequence (P08485 whole entry, looked up): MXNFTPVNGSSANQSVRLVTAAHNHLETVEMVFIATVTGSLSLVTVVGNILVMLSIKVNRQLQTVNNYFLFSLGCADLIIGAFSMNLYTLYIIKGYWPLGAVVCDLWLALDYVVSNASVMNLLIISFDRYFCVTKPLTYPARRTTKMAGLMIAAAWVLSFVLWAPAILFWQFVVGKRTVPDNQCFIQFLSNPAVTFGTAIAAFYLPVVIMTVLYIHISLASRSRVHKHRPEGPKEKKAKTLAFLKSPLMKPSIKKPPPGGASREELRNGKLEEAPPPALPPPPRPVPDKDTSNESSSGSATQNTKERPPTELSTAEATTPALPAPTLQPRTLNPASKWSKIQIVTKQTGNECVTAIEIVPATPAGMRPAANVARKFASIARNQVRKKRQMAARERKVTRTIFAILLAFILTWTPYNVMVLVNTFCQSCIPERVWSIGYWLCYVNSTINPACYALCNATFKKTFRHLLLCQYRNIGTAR
* = called active by the depositor; ? = inconclusive; · = no result shown.

SMILES	S1P3 agonist	D1 allo mod	S1P1 ag-PAM	M1 agonist	M1 antagonist	M1 agonist conf	M4 ag counter
Cc1c(O)c(CN2CCCC(C)C2)cc2c3c(c(=O)oc12)CCC3 (stereo not given)	-2	-0.67	-8	-0.54	0.4	·	·
CCOc1cc(C2C(C#N)=C(N)OC(C)=C2C(C)=O)cc(Br)c1O (stereo not given)	0	0.32	-11	23*	-0.027	180*	170*
Cc1ccc(S(=O)(=O)n2nc(-c3ccc(Cl)cc3)nc2NCc2ccco2)cc1	-1	0.034	·	26*	-0.38	-9.4	-30
CCOC(=O)c1c(C)[nH]c(C(=O)COC(=O)c2ccc(F)c(S(=O)(=O)N3CCOCC3)c2)c1C	0	0.44	-9	-0.83	0.16	·	·
COc1ccc(S(N)(=O)=O)cc1C(=O)NCC1(N2CCCCC2)CCCCC1	1	-0.029	6	0.25	0.44	·	·
Cc1c(OC(=O)CNC(=O)OC(C)(C)C)ccc2c3c(c(=O)oc12)CCC3	0	1.9	-4	2.4*	-0.35	0.27	-23
COc1ccc(CCn2c(-c3ccco3)nc3nc4ccccc4nc32)cc1	0	0.75	-9	3.5*	-0.0081	-7.1	-12
CS(=O)(=O)N(CC(=O)NCc1ccc2c(c1)OCO2)Cc1ccccc1	-1	0.88	-10	-0.61	-1	·	·
Cc1ccccc1CN(c1ccc(C(=O)N2CCCC2)cc1)S(C)(=O)=O	-1	-0.14	-15	3.2*	0.37	16	-2
CN1CCN(c2ncnc3c2cnn3-c2ccc(Cl)cc2)CC1	-1	-6.2*	16	2.9*	-1.1	?	-53
COc1ccc(C2C(C(C)=O)=C(C)N=c3s/c(=C/c4ccc5c(c4)OCO5)c(=O)n32)cc1 (stereo not given)	·	0.66	·	3.9*	-0.39	40	36
CCOC(=O)N1CCC(n2c(SCC(=O)NCc3ccccc3)nc3ccccc3c2=O)CC1	·	·	·	3.6*	-1	-6.3	-11
CCC(c1nnc(SCC(=O)NCCc2ccc(Cl)cc2Cl)o1)N(C)C (stereo not given)	0	-0.0043	12	0.19	-1	·	·
CCOC(=O)N1CCN(CC(O)COc2ccccc2C(C)C)CC1 (stereo not given)	-2	-1.8	-9	13*	-1	65*	-6.6
Cc1cc2nn(-c3ccccc3)nc2cc1NC(=O)c1cccs1	-1	-0.67	41	0.54	-0.044	·	·
O=C(CCC1CCCCC1)N1CCN(Cc2ccc3c(c2)OCO3)CC1	-1	-0.71	·	6.1*	-0.75	-12	?
CCN1CCN(c2nc3c(C)cccn3c(=O)c2/C=C(\C#N)S(=O)(=O)c2ccc(C)cc2)CC1	-3	-2.9	15	9.7*	-0.53	?	40
CC(=Nc1ccc(O)cc1)c1sc2ccccc2c1O	-1	-0.58	18	36*	-0.43	7.2	7.9
Cc1ccc(C)c(N2CCN(C(=O)CCCOc3cc(=O)n(C)c4ccccc34)CC2)c1	-1	-1.9	-46	5.9*	-0.93	-18	-23
COc1cccc(-c2cc(C(F)(F)F)n3ncc(C(=O)O)c3n2)c1	1	1.2	3	0.0098	-0.99	·	·
CCOC(=O)CSc1nc2c(c(=O)[nH]c(=O)n2C)n1CCCc1ccccc1	1	-0.066	-2	·	·	·	·
CCOC(=O)C1CCCN(c2ncnc3c2cnn3-c2cccc(C)c2)C1 (stereo not given)	·	·	·	33*	-2.2*	282*	-27
CC(C)c1nnc(NC(=O)Cn2nc(-c3ccc4c(c3)OCCO4)ccc2=O)s1	1	0.79	8	0.019	-0.22	·	·
CC(=O)Nc1cccc(NC(=O)C2CC(=O)N(c3ccc(C)cc3)C2)c1 (stereo not given)	1	-0.028	7	3.1*	0.85	-19	-53
